# Measurements taken from ChEMBL document CHEMBL4689842, “EUbOPEN Chemogenomics Library wave 1” (2021).
# System: U2OS
# Test: Multiplex assay against U2OS
# Type: toxicity, cell-based
# Conditions: human
# Method in brief: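 Phenotypes for tubulin, mitochondrial mass and membrane permeability are expressed as per cents of healthy-nucleus cells. Cells were stained live at seeding with Hoechst33342, BioTracker Green Microtubule Cytoskeleton Dye, MitoTracker Red and Annexin V Alexa Fluor 680, then imaged after compound addition on a CQ1 microscope at 37°C and 5% CO2. Machine-learning gating in CellPathfinder separated Hoechst high-intensity objects from normal cells, divided normal cells by nuclear state (healthy, pyknosed, fragmented) and divided pyknosed cells into mitotic or apoptotic.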
# [1] = 12 h, 1 µM, compound concentration 1 uM, replicate 1
# [2] = 12 h, 1 µM, compound concentration 1 uM, replicate 2
# [3] = 12 h, 10 µM, compound concentration 10 uM, replicate 1
# [4] = 12 h, 10 µM, compound concentration 10 uM, replicate 2
# [5] = 24 h, 1 µM, compound concentration 1 uM, replicate 1
# [6] = 24 h, 1 µM, compound concentration 1 uM, replicate 2
# [7] = 24 h, 10 µM, compound concentration 10 uM, replicate 1
# [8] = 24 h, 10 µM, compound concentration 10 uM, replicate 2
# [9] = 48 h, 1 µM, compound concentration 1 uM, replicate 1
# [10] = 48 h, 1 µM, compound concentration 1 uM, replicate 2
# [11] = 48 h, 10 µM, compound concentration 10 uM, replicate 1
# [12] = 48 h, 10 µM, compound concentration 10 uM, replicate 2
structure (smiles),measurement,setting,value
O=C1NCN(c2ccccc2)C12CCN(CCCOc1ccc(F)cc1)CC2 [SPIRAMIDE],Population Apoptotic (%),[1],22%
same,Population Fragmented Nuclei (%),[1],16%
same,Population Healthy Nuclei (%),[1],77%
same,Population Hoechst High Intensity Objects (%),[1],6%
same,Population Membrane Permeable-Phenotype (%),[1],1%
same,Population Mitochondria Different-Phenotype (%),[1],9%
same,Population Mitotic Cells (%),[1],77%
same,Population Normal (%),[1],93%
same,Population Pyknosed Nuclei (%),[1],6%
same,Population Tubulin-Different-Phenotype (%),[1],10%
same,Total Cell Count,[1],210
same,Population Apoptotic (%),[2],0%
same,Population Fragmented Nuclei (%),[2],10%
same,Population Healthy Nuclei (%),[2],88%
same,Population Hoechst High Intensity Objects (%),[2],7%
same,Population Membrane Permeable-Phenotype (%),[2],0%
same,Population Mitochondria Different-Phenotype (%),[2],10%
same,Population Mitotic Cells (%),[2],100%
same,Population Normal (%),[2],92%
same,Population Pyknosed Nuclei (%),[2],1%
same,Population Tubulin-Different-Phenotype (%),[2],6%
same,Total Cell Count,[2],74
same,Population Apoptotic (%),[3],36%
same,Population Fragmented Nuclei (%),[3],16%
same,Population Healthy Nuclei (%),[3],51%
same,Population Hoechst High Intensity Objects (%),[3],10%
same,Population Membrane Permeable-Phenotype (%),[3],4%
same,Population Mitochondria Different-Phenotype (%),[3],74%
same,Population Mitotic Cells (%),[3],63%
same,Population Normal (%),[3],90%
same,Population Pyknosed Nuclei (%),[3],31%
same,Population Tubulin-Different-Phenotype (%),[3],50%
same,Total Cell Count,[3],145
same,Population Apoptotic (%),[4],50%
same,Population Fragmented Nuclei (%),[4],3%
same,Population Healthy Nuclei (%),[4],88%
same,Population Hoechst High Intensity Objects (%),[4],8%
same,Population Membrane Permeable-Phenotype (%),[4],2%
same,Population Mitochondria Different-Phenotype (%),[4],27%
same,Population Mitotic Cells (%),[4],50%
same,Population Normal (%),[4],91%
same,Population Pyknosed Nuclei (%),[4],7%
same,Population Tubulin-Different-Phenotype (%),[4],12%
same,Total Cell Count,[4],91
same,Population Apoptotic (%),[5],27%
same,Population Fragmented Nuclei (%),[5],8%
same,Population Healthy Nuclei (%),[5],80%
same,Population Hoechst High Intensity Objects (%),[5],7%
same,Population Membrane Permeable-Phenotype (%),[5],0%
same,Population Mitochondria Different-Phenotype (%),[5],5%
same,Population Mitotic Cells (%),[5],72%
same,Population Normal (%),[5],92%
same,Population Pyknosed Nuclei (%),[5],11%
same,Total Cell Count,[5],229
same,Population Apoptotic (%),[6],0%
same,Population Fragmented Nuclei (%),[6],7%
same,Population Healthy Nuclei (%),[6],89%
same,Population Hoechst High Intensity Objects (%),[6],6%
same,Population Membrane Permeable-Phenotype (%),[6],2%
same,Population Mitochondria Different-Phenotype (%),[6],7%
same,Population Mitotic Cells (%),[6],100%
same,Population Normal (%),[6],93%
same,Population Pyknosed Nuclei (%),[6],3%
same,Population Tubulin-Different-Phenotype (%),[6],7%
same,Total Cell Count,[6],76
same,Population Apoptotic (%),[7],41%
same,Population Fragmented Nuclei (%),[7],18%
same,Population Healthy Nuclei (%),[7],32%
same,Population Hoechst High Intensity Objects (%),[7],8%
same,Population Membrane Permeable-Phenotype (%),[7],10%
same,Population Mitochondria Different-Phenotype (%),[7],71%
same,Population Mitotic Cells (%),[7],58%
same,Population Normal (%),[7],91%
same,Population Pyknosed Nuclei (%),[7],48%
same,Population Tubulin-Different-Phenotype (%),[7],31%
same,Total Cell Count,[7],173
same,Population Apoptotic (%),[8],27%
same,Population Fragmented Nuclei (%),[8],3%
same,Population Healthy Nuclei (%),[8],78%
same,Population Hoechst High Intensity Objects (%),[8],6%
same,Population Membrane Permeable-Phenotype (%),[8],2%
same,Population Mitochondria Different-Phenotype (%),[8],21%
same,Population Mitotic Cells (%),[8],72%
same,Population Normal (%),[8],93%
same,Population Pyknosed Nuclei (%),[8],18%
same,Population Tubulin-Different-Phenotype (%),[8],10%
same,Total Cell Count,[8],118
same,Population Apoptotic (%),[9],25%
same,Population Fragmented Nuclei (%),[9],9%
same,Population Healthy Nuclei (%),[9],85%
same,Population Hoechst High Intensity Objects (%),[9],4%
same,Population Membrane Permeable-Phenotype (%),[9],1%
same,Population Mitochondria Different-Phenotype (%),[9],12%
same,Population Mitotic Cells (%),[9],75%
same,Population Normal (%),[9],95%
same,Population Pyknosed Nuclei (%),[9],4%
same,Population Tubulin-Different-Phenotype (%),[9],8%
same,Total Cell Count,[9],288
same,Population Apoptotic (%),[10],16%
same,Population Fragmented Nuclei (%),[10],8%
same,Population Healthy Nuclei (%),[10],84%
same,Population Hoechst High Intensity Objects (%),[10],1%
same,Population Membrane Permeable-Phenotype (%),[10],0%
same,Population Mitochondria Different-Phenotype (%),[10],10%
same,Population Mitotic Cells (%),[10],83%
same,Population Normal (%),[10],98%
same,Population Pyknosed Nuclei (%),[10],6%
same,Population Tubulin-Different-Phenotype (%),[10],9%
same,Total Cell Count,[10],106
same,Population Apoptotic (%),[11],67%
same,Population Fragmented Nuclei (%),[11],32%
same,Population Healthy Nuclei (%),[11],21%
same,Population Hoechst High Intensity Objects (%),[11],12%
same,Population Membrane Permeable-Phenotype (%),[11],12%
same,Population Mitochondria Different-Phenotype (%),[11],58%
same,Population Mitotic Cells (%),[11],32%
same,Population Normal (%),[11],87%
same,Population Pyknosed Nuclei (%),[11],45%
same,Population Tubulin-Different-Phenotype (%),[11],28%
same,Total Cell Count,[11],265
same,Population Apoptotic (%),[12],16%
same,Population Fragmented Nuclei (%),[12],13%
same,Population Healthy Nuclei (%),[12],78%
same,Population Hoechst High Intensity Objects (%),[12],9%
same,Population Membrane Permeable-Phenotype (%),[12],11%
same,Population Mitochondria Different-Phenotype (%),[12],16%
same,Population Mitotic Cells (%),[12],83%
same,Population Normal (%),[12],90%
same,Population Pyknosed Nuclei (%),[12],7%
same,Population Tubulin-Different-Phenotype (%),[12],18%
same,Total Cell Count,[12],182
